# Reference: ChEMBL document CHEMBL1138272, “Synthesis, characterization, and receptor interaction profiles of enantiomeric bile acids” (J Med Chem, 2007)
# Activity calls are given as the source filed them. The calls are words filed in the database; no cut-off is given here.
# Columns and labels:
# [1] = target: T1, Nuclear receptor subfamily 1 group I member 2 (Homo sapiens, UniProt O75469); assay: Activation of human PXR expressed in HEK293 cells at 20 uM by GAL4 activation assay relative to control; assay type: cell-based; conditions: hek293, 20 µM
# T1 sequence (O75469 whole entry): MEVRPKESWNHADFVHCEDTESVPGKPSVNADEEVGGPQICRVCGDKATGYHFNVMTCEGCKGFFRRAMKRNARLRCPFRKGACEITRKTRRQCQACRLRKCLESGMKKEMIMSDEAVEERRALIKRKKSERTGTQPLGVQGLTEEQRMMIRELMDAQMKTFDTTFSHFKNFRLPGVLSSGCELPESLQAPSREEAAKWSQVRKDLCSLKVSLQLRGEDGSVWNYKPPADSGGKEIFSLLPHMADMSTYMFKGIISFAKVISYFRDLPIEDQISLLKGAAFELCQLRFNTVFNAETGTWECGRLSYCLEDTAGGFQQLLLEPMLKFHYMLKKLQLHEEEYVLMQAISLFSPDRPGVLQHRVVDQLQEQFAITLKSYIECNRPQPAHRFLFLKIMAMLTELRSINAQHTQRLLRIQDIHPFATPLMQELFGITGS
# Summary of the method: (§1)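 HEK293 cells in DMEM/10% super-stripped FBS, 4.0 × 10^4/well, calcium-phosphate transfected with UAS-luciferase (50 ng), GAL4-hFXR or GAL4-hPXR LBD fusion (15 ng), β-galactosidase (10 ng); ligands (5, 20, 50 µM) added 6-8 h later in delipidated medium, harvested 14-16 h later. Luciferase normalized to β-gal, fold over ethanol vehicle; triplicates.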
# Huh-7 [2] = assay: Activation of BSEP gene expression in human Huh7 cells at 20 uM after 18 hrs by RT-PCR; assay type: functional, cell-based
# Summary of the method: (§2)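 Huh7 cells seeded 2 × 10^5/well in high-glucose DMEM/10% FBS; next day ligands added in low-glucose DMEM with 5% charcoal-stripped FBS, 18 h. RNA harvested, SYBR green real-time QPCR, ΔΔCt normalized to cyclophilin, fold vs vehicle; N = 3, mean ± SD.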
# HepG2 [3] = assay: Activation of BSEP gene expression in human HepG2 cells at 25 uM after 18 hrs by RT-PCR; assay type: functional, cell-based
# Summary of the method: (§3)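 HepG2 cells seeded 3 × 10^5/well in M199 with 10% FBS and 25 mM HEPES; after 24 h, medium replaced with ligand-containing medium, 18 h. Total RNA isolated; real-time QPCR with SYBR green (12.5 ng cDNA, 150 nM primers); ΔΔCt method normalized to cyclophilin, fold change vs vehicle-treated cells; N = 3, mean ± SD.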
# Huh-7 [4] = assay: Activation of SHP gene expression in human Huh7 cells at 20 uM after 18 hrs by RT-PCR; assay type: functional, cell-based; summary of the method: as §2
# HepG2 [5] = assay: Decrease in CYP7A1 gene expression in human HepG2 cells at 25 uM after 18 hrs by RT-PCR; assay type: functional, cell-based; summary of the method: as §3
# [6] = target: T1, Nuclear receptor subfamily 1 group I member 2; assay: Activation of human PXR expressed in HEK293 cells at 50 uM by GAL4 activation assay relative to control; assay type: cell-based; conditions: hek293, 50 µM; summary of the method: as §1
# HepG2 [7] = assay: Activation of SHP gene expression in human HepG2 cells at 25 uM after 18 hrs by RT-PCR; assay type: functional, cell-based; summary of the method: as §3
# Caco-2 [8] = assay: Activation of IBABP gene expression in human Caco-2 cells at 25 uM after 6 days by RT-PCR; assay type: functional, cell-based
# Summary of the method: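 Caco-2 cells grown in high-glucose DMEM/15% heat-inactivated FBS, medium changed every 3 days; 23 days post-confluence treated with ligands in DMEM with 15% charcoal-stripped FBS for 6 days. SYBR green real-time QPCR, ΔΔCt normalized to cyclophilin, fold vs vehicle; N = 2.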
# Caco-2 [9] = assay: Activation of IBABP gene expression in human Caco-2 cells at 1 uM after 6 days by RT-PCR; assay type: functional, cell-based
# Summary of the method: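 Caco-2 grown in high-glucose DMEM with 15% heat-inactivated FBS, medium changed every 3 days. Treated 23 days postconfluence for 6 days in medium with 15% charcoal-stripped heat-inactivated FBS. RNA was read by SYBR green real-time QPCR, ΔΔCt normalised to cyclophilin, and expressed relative to vehicle; N = 2.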
# Huh-7 [10] = assay: Activation of SHP gene expression in human Huh7 cells at 1 uM after 18 hrs by RT-PCR; assay type: functional, cell-based
# Summary of the method: (§4)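 Huh7 seeded 2 × 10^5 cells/well in high-glucose DMEM with 10% FBS. Next day, ligands were added in low-glucose DMEM with 5% charcoal-stripped FBS for 18 h. RNA was read by SYBR green real-time QPCR, ΔΔCt normalised to cyclophilin, and expressed as fold over vehicle; N = 3.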
# HepG2 [11] = assay: Decrease in CYP7A1 gene expression in human HepG2 cells at 1 uM after 18 hrs by RT-PCR; assay type: functional, cell-based
# Summary of the method: (§5)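 HepG2 seeded 3 × 10^5 cells/well in M199 with 10% FBS, penicillin/streptomycin and 25 mM HEPES. After 24 h, medium was replaced with ligand-containing medium for 18 h. Total RNA was isolated and analysed by SYBR green real-time QPCR (12.5 ng cDNA, 150 nM primers). Values were derived by ΔΔCt against cyclophilin, as fold over vehicle; N = 3.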
# Huh-7 [12] = assay: Activation of BSEP gene expression in human Huh7 cells at 1 uM after 18 hrs by RT-PCR; assay type: functional, cell-based; summary of the method: as §4
# HepG2 [13] = assay: Activation of BSEP gene expression in human HepG2 cells at 1 uM after 18 hrs by RT-PCR; assay type: functional, cell-based; summary of the method: as §5
# HepG2 [14] = assay: Activation of SHP gene expression in human HepG2 cells at 10 uM after 18 hrs by RT-PCR; assay type: functional, cell-based; summary of the method: as §3
# [15] = target: T2, Bile acid receptor (Homo sapiens) (UniProt Q96RI1); assay: Activation of human FXR expressed in HEK293 cells by GAL4 activation assay; assay type: cell-based; summary of the method: as §1
# T2 sequence (whole entry): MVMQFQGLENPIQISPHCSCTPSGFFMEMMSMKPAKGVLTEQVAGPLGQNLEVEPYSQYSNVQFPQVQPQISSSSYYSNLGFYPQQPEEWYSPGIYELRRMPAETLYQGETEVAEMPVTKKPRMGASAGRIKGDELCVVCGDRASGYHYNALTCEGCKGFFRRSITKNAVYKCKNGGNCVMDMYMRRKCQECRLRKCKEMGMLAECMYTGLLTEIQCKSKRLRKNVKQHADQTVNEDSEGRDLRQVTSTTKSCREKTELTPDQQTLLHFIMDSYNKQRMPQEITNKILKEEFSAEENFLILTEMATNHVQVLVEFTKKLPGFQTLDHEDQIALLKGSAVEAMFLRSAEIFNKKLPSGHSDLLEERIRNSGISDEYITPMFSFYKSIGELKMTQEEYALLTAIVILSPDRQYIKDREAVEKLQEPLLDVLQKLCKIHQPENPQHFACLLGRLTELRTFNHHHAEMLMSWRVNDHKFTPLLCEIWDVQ
# [16] = target: T2, Bile acid receptor (Homo sapiens); assay: Activation of human FXR at 50 uM by FXRE TK-luciferase reporter gene assay relative to control
# Summary of the method: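 HEK293 cells calcium-phosphate cotransfected with full-length hFXR and hRXRα (15 ng each) plus FXREx3-TK-luc reporter (three copies of mouse IBABP IR-1) and β-galactosidase; bile acids 50 µM added in delipidated medium 6-8 h later, harvested 14-16 h later; luciferase normalized to β-gal; N = 3.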
# [17] = target: T3, G-protein coupled bile acid receptor 1 (Homo sapiens) (UniProt Q8TDU6); assay: Activation of TGR5 expressed in HEK293 cells assessed as elevation of cAMP production at 100 uM relative to control; assay type: functional, cell-based
# T3 sequence (whole entry): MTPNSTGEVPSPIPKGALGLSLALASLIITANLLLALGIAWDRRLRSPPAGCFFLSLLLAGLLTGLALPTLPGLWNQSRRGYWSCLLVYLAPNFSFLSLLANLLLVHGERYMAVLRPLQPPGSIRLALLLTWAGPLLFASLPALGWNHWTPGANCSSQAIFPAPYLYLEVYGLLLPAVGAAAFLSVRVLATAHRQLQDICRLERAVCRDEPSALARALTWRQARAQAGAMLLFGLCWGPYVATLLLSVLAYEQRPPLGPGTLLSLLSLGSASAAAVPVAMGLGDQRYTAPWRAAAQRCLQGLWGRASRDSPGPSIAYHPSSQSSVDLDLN
# Summary of the method: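 HEK293 seeded 0.5 × 10^6 cells/well and transfected 24 h later with TGR5 vector or empty vector. After 2 days, cells were exposed 30 min at 37 °C in fresh medium with 0.2 mM IBMX. Intracellular cAMP was measured by kit after lysis and expressed over vehicle; N = 2.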
SMILES,Activity [1],Activity (Huh-7 [2]),Activity (Huh-7 [4]),Activity (HepG2 [5]),Activity [6],Activity (Caco-2 [8]),Activity [15],also measured
C[C@H](CCC(=O)O)[C@H]1CC[C@H]2[C@@H]3[C@H](O)C[C@@H]4C[C@H](O)CC[C@]4(C)[C@H]3CC[C@]12C [CHENODIOL],Active,Active,Active,Active,Active,Active,–,Activity (HepG2 [3]): Active; Activity (HepG2 [7]): Active
C[C@H](CCC(=O)O)[C@H]1CC[C@H]2[C@@H]3[C@@H](O)C[C@@H]4C[C@H](O)CC[C@]4(C)[C@H]3CC[C@]12C,–,–,–,Active,–,inactive,–,–
CC(C)c1onc(-c2c(Cl)cccc2Cl)c1COc1ccc(/C=C/c2cccc(C(=O)O)c2)c(Cl)c1,–,–,–,–,–,–,–,Activity (Caco-2 [9]): Active; Activity (Huh-7 [10]): Active; Activity (HepG2 [11]): Active; Activity (Huh-7 [12]): Active; Activity (HepG2 [13]): Active
C[C@@H](CCC(=O)O)[C@@H]1CC[C@H]2[C@@H]3CC[C@H]4C[C@@H](O)CC[C@@]4(C)[C@H]3CC[C@]21C,Active,Active,Active,–,Active,inactive,Dose-dependent effect,Activity (HepG2 [14]): Active
C[C@H](CCC(=O)O)[C@H]1CC[C@H]2[C@@H]3CC[C@@H]4C[C@H](O)CC[C@]4(C)[C@H]3CC[C@]12C [LITHOCHOLIC ACID],Active,Active,Active,–,Active,inactive,Dose-dependent effect,Activity [16]: Active
C=C[C@@]1(C)CC(=O)[C@]2(O)[C@@]3(C)[C@@H](O)CCC(C)(C)[C@@H]3[C@H](O)[C@H](OC(C)=O)[C@@]2(C)O1,–,–,–,–,–,–,–,Fold change [17]: 16.5
